# Screening data from PubChem BioAssay.
# The list is not random: actives were taken first. Their share in the collection is about 3.7%.
# HMGR II inh: inhibitors of class II HMG-CoA reductase from Enterococcus faecalis; inhibition, % at 10 µM; 190,000 compounds, 0.41% hits; purified E. faecalis HMGR, NADPH absorbance 340 nm kinetic;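 active = inhibition above a set limit, the median over all tested compounds plus 3 SD, cut at about 9.5% in these data; inconclusive = no clear call, values can overlap the other calls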;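 also: enzyme runs in reverse so mevalonate oxidation gives rising NADPH absorbance; 0% = complete reaction with DMSO and 100% = background rate lacking mevalonate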
# Yeast growth inh: reduces growth of yeast BB579 in restrictive medium; inhibition, % at 10 µM; 140,000 compounds, 0.51% hits; S. cerevisiae BB579 growth, OD615, 48 h;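 active = inhibition above a set limit, 3 SD over the mean compound inhibition, cut at about 44% in these data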
#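 Test system: Saccharomyces cerevisiae DeaD strain BB579, replicative lifespan model yeast | Buffer or medium: Restrictive CSMM-D medium | Doses: One dose, 10 µM compound with 0.25% DMSO | Incubation: 48 h exposure, 30 °C | Detection: Culture absorbance at 615 nm | Control set: Amphotericin B at 10 µg/mL as positive control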
# RAM inhibit: inhibitors of the yeast RAM network; S. cerevisiae dse1pr::URA3 reporter, 5-FOA growth OD615, 2 d; analog-sensitive cbk1-as2 kinase mutant strain; 190,000 compounds, 1.8% hits; inhibition, % at 50 µM;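 active = inhibition above a set limit, 3 SD over mean compound inhibition, cut at about 8.4% in these data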;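 also: 0% = DMSO-only wells with no growth and 100% = 10 µM 1-NA-PP1 full growth; inhibition rescues growth on 5-FOA so higher OD means more RAM inhibition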
# Yeast lifespan up: extends the lifespan of yeast | S. cerevisiae growth with nicotinamide, OD615; deaD strain in restrictive glucose medium | 130,000 compounds, 0.68% hits | inhibition of the nicotinamide effect, % at 10 µM;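 active = inhibition above a set limit, placed 3 SD over the median of all compounds, cut at about 26% in these data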;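 also: 0% = nicotinamide-treated wells and 100% = cells grown without nicotinamide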
#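 Assay system: engineered S. cerevisiae DeaD replicative-lifespan strain, galactose-grown log-phase cells; Buffer or medium: CSMM-D glucose medium, restrictive; Probe or stimulus: nicotinamide 1.5 mM; Compound: single dose 10 µM compound, 0.25% DMSO; Schedule: 4 h preincubation then 48 h treatment at 30 °C; Technique: OD615 measurement.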
# INS promoter inh: TRM-6 insulin promoter activity inhibition; AID 1273; inhibition, % at 2 µM; 130,000 compounds, 0.9% hits; TRM-6 cells (human fetal islet line), insulin promoter-eGFP reporter, imaging; reporter expression induced with tamoxifen;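 active = inhibition above the mean plus 3 SD, with well images judged a real hit on visual review, cut at about 60% in these data, passing the limit was not always enough; inconclusive = inhibition over the cutoff but images rejected on review; inactive = inhibition not above the cutoff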
# The depositor's hits bear a star; ? = inconclusive; / = not tested or not shown.
SMILES,HMGR II inh,Yeast growth inh,RAM inhibit,Yeast lifespan up,INS promoter inh
NS(=O)(=O)c1ccc(NC(=S)NC(=O)c2ccc3c(c2)OCO3)cc1,-2.5,/,3.9,/,/
CCCNC(=O)OC[C@H]1O[C@H](CCO/N=C(\C)CCN2CCc3nc(-c4ccccc4)c(-c4ccccc4)cc3C2)C=C[C@@H]1Oc1ccc(OC)cc1,-4.6,-56.7,0.3,32.2*,5.0
COC(=O)c1nn(-c2ccccc2)c(Cl)c1/C=N/OCc1ccc(C)cc1,-3.2,-38.4,10.2*,-2.3,33.3
Cc1ccc(S(=O)(=O)N[C@@H](Cc2ccccc2)C(=O)CCl)cc1,-5.7,-34.9,-0.8,49.4*,13.6
CC1CCCCN1C(=S)Nc1ccc2nc3n(c(=O)c2c1)CCCCC3 (stereo not given),-2.6,-51.9,2.3,55.9*,-20.0
CCOC(=O)c1nn(-c2ccccc2)c2nnc(Cc3ccc(C)cc3)c(=O)n12,-3.1,-17.1,0.3,9.7,76.9*
COc1ccc2c(c1)nc(SCC(O)c1ccccc1)n2C (stereo not given),-1.3,/,0.2,/,13.3
COc1ccc(S(=O)(=O)N2CCC(C(=O)NCCc3ccccc3)CC2)cc1OC,-3.1,-9.2,1.9,-2.0,21.4
CCc1cc2cc3c(cc2nc1SCC(=O)Nc1cc(OC)c(OC)cc1C(=O)O)OCO3,-1.7,/,9.5*,/,5.6
O=C(NCc1ccccc1)C1=C[C@H](c2ccc(Br)cc2)C[C@H](OCc2ccc(CO)cc2)O1,-1.5,/,10.6*,/,/
COc1ccc([C@H]2[C@H](C(=O)C(C)(C)C)N3N=Cc4ccccc4C3C23C(=O)OC(C)(C)OC3=O)cc1 (stereo not given in full),-2.8,7.1,2.5,36.2*,13.3
N#C/C(=C\c1ccc(O)c([N+](=O)[O-])c1)C(=O)NCc1ccccc1,-8.2,/,3.0,/,/
O=C(NCc1ccco1)C(c1ccco1)N(Cc1cccs1)C(=O)Cn1nnc2ccccc21 (stereo not given),2.3,-46.4,9.5*,/,-34.9
O=C(NCC1CCCO1)C(c1cccs1)N(Cc1ccccc1)C(=O)c1ccc(-c2ccccc2)[nH]1 (stereo not given),-5.0,-34.8,10.0*,2.4,-7.1
COc1ccc(C(=O)Oc2c(CN3CCOCC3)cc(Cl)c3cccnc23)cc1,-4.5,-22.7,-0.6,0.3,-21.2
Cc1cc(C)nc(NC(=NCCc2c[nH]c3ccccc23)NC(=O)Nc2ccccc2)n1,-1.3,-55.2,2.3,-2.3,/
CCOC(=O)c1c(NC(=O)c2cccnc2)sc(C)c1C,0.8,-26.5,2.6,-22.6,13.5
CC1CN(C(=O)CSc2nnc(-c3ccc(Cl)cc3)n2C)CC(C)O1 (stereo not given),12.2*,-32.0,-0.1,-3.3,-30.6
c1ccc(SCCOCCn2cncn2)cc1,-7.3,-2.9,0.4,-0.5,44.2
Cc1cccc(C(=O)CC(=O)c2cc(Cl)ccc2O)c1,-2.0,83.1*,-0.8,-6.5,-16.7
C/C(CCc1oc2ccc(Br)cc2c1-c1ccc(C)o1)=N/O,-3.7,-55.3,11.4*,1.4,25.0
O=C(CN1CCSC1=NCc1ccccc1)c1ccccc1,-0.9,-35.6,0.2,4.8,0.0
Cc1cc(C)nc(SCc2cc(=O)c(OC(=O)c3ccco3)co2)n1,-4.2,-24.2,2.5,45.8*,30.0
CC(=O)NC(=S)Nc1ccc(S(=O)(=O)Nc2nc(C)cc(C)n2)cc1,2.3,/,-0.2,/,0.0
O=C(Nc1nc2cc(Cl)ccc2s1)C1CCCN(S(=O)(=O)c2cccc3cccnc23)C1 (stereo not given),-3.7,-1.5,4.1,-7.1,/
SMILES,HMGR II inh,Yeast growth inh,RAM inhibit,Yeast lifespan up,INS promoter inh
Cc1cc(Cl)ccc1OCC(=O)OCC(=O)Nc1ccc(F)c([N+](=O)[O-])c1,-2.1,-21.4,9.2*,-5.2,-57.1
Cc1ccc(C(=O)/C=C/c2ccc(Br)cc2)o1,-0.8,-45.5,2.1,-4.1,0.0
CN(C)c1ccc(NS(=O)(=O)c2cc(Cl)ccc2Cl)cc1,0.8,-2.7,0.4,11.2,10.8
CCN(CC)C(=O)c1ccc2nc(-c3ccccc3)c(-c3ccccc3)nc2c1,-2.0,-54.0,1.2,-3.3,66.7*
CCOc1ccccc1C(=O)N(C)Cc1cc2ccccc2[nH]c1=O,-11.5,-3.4,1.6,-29.9,13.8
COc1ccc(C(=O)N2CCOC2CNC(=O)C(=O)NCc2ccc3c(c2)OCO3)cc1 (stereo not given),-4.8,/,2.3,/,/
Cn1c(CO)cnc1SCc1c(Cl)cccc1Cl,-0.2,-37.5,2.6,-6.3,/
COc1ccccc1OCC(=O)NNC(=O)c1cccs1,-6.8,-39.1,1.8,33.3*,4.0
CC1(C)[C@@H](O)CC[C@]2(C)[C@H]3C(=O)C=C4[C@@H]5C[C@@](C)(C(=O)O)CC[C@]5(C)CC[C@@]4(C)[C@]3(C)CC[C@@H]12,-3.6,-28.1,2.5,11.0,13.6
CCOC(=O)c1c(NC(=O)C2C3CCC(O3)C2C(=O)O)sc2c1CCC(CC)C2 (stereo not given),-6.3,/,-0.1,/,50.0
CC(=O)c1ccc(Cc2ccc(C(C)=O)cc2)cc1,8.9,/,2.4,/,-14.3
O=C(OCc1ccc(Cl)cc1Cl)c1ccncc1,-3.3,-24.4,-0.1,-13.1,/
N/C(=N\OC(=O)c1ccc(Cl)cc1Cl)c1ccc(Cl)cc1,-4.2,-18.9,0.7,-25.1,-13.3
Cc1ccc(NC(=O)c2cc(S(=O)(=O)NCCC3=CCCCC3)ccc2F)cc1F,0.9,-14.3,2.5,-2.7,-34.4
CC(=O)c1c(C)nc2ccccc2c1N,-3.5,-19.4,0.1,0.2,87.5*
C=CCn1c(NS(=O)(=O)c2ccccc2)c(S(=O)(=O)c2ccc(C)cc2)c2nc3ccccc3nc21,-1.9,-18.6,11.0*,13.5,22.2
O=C(Nc1cccc([N+](=O)[O-])c1)c1ccncc1,-5.3,-24.6,4.7,-1.4,38.8
CC(C)OC(=O)c1cn(-c2ccccc2)nc1-c1ccc2c(c1)OCCO2,-1.4,0.6,11.1*,-2.5,55.6
C#Cc1ccc([C@@H]2C=C(C(=O)OCC=C)O[C@H](OCCCCO)C2)cc1,2.1,/,3.3,/,/
COc1ccc(CC(=O)OCc2cc3ccccc3[nH]c2=O)cc1,2.0,-56.0,3.6,1.2,/
CC(=O)NCCn1c(SCc2cc(F)ccc2F)nc2ccccc2c1=O,-1.0,-51.6,5.1,-5.2,31.4
CC(=O)n1cc([C@H]2C=C(C(=O)NCc3ccccc3)O[C@@H](OCCCCO)C2)c2ccccc21,-4.3,/,8.8*,/,/
Cc1nc2cc(N=NC3=C(O)CCCC3=O)ccc2s1,2.2,-46.1,2.4,-4.6,25.0
O=C(CN(c1ccccc1F)S(=O)(=O)c1ccccc1)NC1CCCCCC1,-1.8,-28.1,10.6*,-4.1,-33.3
CCCCn1c(N)c(S(=O)(=O)c2ccc(C)cc2)c2nc3ccccc3nc21,-1.4,-20.6,9.5*,3.0,-7.1
SMILES,HMGR II inh,Yeast growth inh,RAM inhibit,Yeast lifespan up,INS promoter inh
O=C(CSc1nc(-c2ccco2)cc(C(F)(F)F)n1)NCCCN1CCOCC1,1.4,/,2.0,/,/
CCCCCCNC1=NCCS1,1.3,/,5.0,/,-16.7
CCOC(=O)c1oc2ccc(CNCCO)c(Cl)c2c1C,10.2*,-38.3,1.6,-16.4,-183.7
COC(=O)C1=C(C)N(Cc2ccco2)C(=O)N[C@@H]1c1ccccc1,10.9*,-8.2,0.8,1.8,-63.6
O=C(c1ccc(COc2ccccc2Br)o1)N1N=C(C(F)F)CC1(O)C(F)F (stereo not given),-0.9,-14.9,4.5,-1.6,37.5
O=C(Nc1ccccc1Cl)OCc1cncs1,-4.9,/,1.0,/,66.7*
Cc1nn(C2CCS(=O)(=O)C2)c(Cl)c1/C=C/C(=O)OCC(=O)Nc1ccccc1[N+](=O)[O-] (stereo not given),-1.3,/,4.1,/,/
Cc1ccc(NC(=O)CCOc2ccccc2C)cc1F,-4.0,/,-0.4,/,/
Nc1c(-c2cccc([N+](=O)[O-])c2)nc2ccccn12,-5.7,-50.8,1.9,-4.1,68.8*
